Laboratory results from ChEMBL document CHEMBL4033782, “Structural Modification of Natural Product Tanshinone I Leading to Discovery of Novel Nitrogen-Enriched Derivatives with Enhanced Anticancer Profile and Improved Drug-like Properties” (J Med Chem, 2018).
pIC50: −log10 of the molar value.

Columns and labels:
[1] = Half life in Sprague-Dawley rat at 1.0 mg/kg, iv; type: ADME, organism-based; settings: in vivo
Summary of the method: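 Male SD rats dosed i.v. at 1.0 mg/kg or orally at 3.0 mg/kg. Vehicle is DMSO, Tween 80 and normal saline. Plasma concentration–time data give CL, Vss, T1/2, Cmax, Tmax, MRT, AUC and oral bioavailability F.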

[2] = Antiproliferative activity against human KB/VCR cells after 72 hrs by sulforhodamine B assay; type: functional, cell-based
Summary of the method: (§1)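 Cells grown in ATCC-specified medium with 10% heat-inactivated FBS, penicillin/streptomycin and 10 mM Hepes, at 37 °C under 5% CO2. Seeded, cultured overnight, then exposed to gradient concentrations for 72 h. Growth read by SRB staining; inhibition % = [1−(A450 treated/A450 control)]×100. IC50 obtained by the Logit method from independent experiments.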

[3] = system: A549; assay: Antiproliferative activity against human A549 cells after 72 hrs by sulforhodamine B assay; type: functional, cell-based; settings: A549, 72 h; summary of the method: as §1
[4] = system: HCT-116; assay: Induction of apoptosis in human HCT116 cells assessed as late apoptotic cells at 1 uM after 48 hrs by Annexin V-FITC/propidium iodide staining-based FACS analysis (reference value: 5.74%); type: functional
[5] = system: HCT-116; assay: Induction of apoptosis in human HCT116 cells assessed as early apoptotic cells at 0.5 uM after 48 hrs by Annexin V-FITC/propidium iodide staining-based FACS analysis (reference value: 2.35%); type: functional
[6] = system: HCT-116; assay: Induction of apoptosis in human HCT116 cells pretreated with Z-VAD-FMK pan-caspase inhibitor for 1 hr assessed as late apoptotic cells at 2 uM after 48 hrs by Annexin V-FITC/propidium iodide staining-based FACS analysis (reference value: 3.15%); type: functional; set-up: scale not given: the % may be the effect or the level left
[7] = system: HCT-116; assay: Induction of apoptosis in human HCT116 cells assessed as late apoptotic cells at 0.5 uM after 48 hrs by Annexin V-FITC/propidium iodide staining-based FACS analysis (reference value: 5.74%); type: functional
[8] = system: Mus musculus; assay: Toxicity in BALB/C nude mouse xenografted with human HCT116 cells assessed as body weight loss at 30 mg/kg, ip once daily for 14 days starting on day 14 post tumor implantation measured every 4 days during compound dosing; type: organism-based; settings: in vivo
Summary of the method: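 Male BALB/c nude mice (18–20 g) with subcutaneous HCT116 implants in right axilla; treatment from day 14 once tumors exceeded 100 mm3, randomized (6/treated, 10/control group); 10 mg/kg i.v. or 30 mg/kg i.p. daily for 14 days in 1% DMSO/saline; 5-FU 15 mg/kg as reference; body weight tracked, mean ± SD of 6 mice.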

[9] = system: Liver; assay: Intrinsic clearance in mouse liver microsomes assessed per mg protein up to 60 mins by LC-MS/MS analysis; type: ADME, microsome; settings: 1 h
Summary of the method: (§2)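 Compound at 0.1 μM final (0.01% DMSO, 0.005% BSA) incubated at 37 °C with human, rat or mouse liver microsomes (0.33 mg/mL protein) in 0.1 M Tris/HCl pH 7.4, with 5 mM MgCl2 and 1 mM NADPH. Samples taken at 0, 7, 17, 30 and 60 min, quenched by methanol precipitation, centrifuged, and parent measured by LC-MS/MS. T1/2 and Clint derived.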

[10] = system: Liver; assay: Intrinsic clearance in human liver microsomes assessed as per mg protein up to 60 mins by LC-MS/MS analysis; type: ADME, microsome; settings: 1 h; summary of the method: as §2
[11] = Half life in human liver microsomes at 0.1 uM up to 60 mins by LC-MS/MS analysis; type: ADME, microsome; summary of the method: as §2
[12] = Tmax in Sprague-Dawley rat at 3.0 mg/kg, po; type: ADME, organism-based; settings: in vivo
Summary of the method: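 Male SD rats dosed orally at 3.0 mg/kg in DMSO/Tween 80/normal saline; plasma profile gives T1/2, Cmax, Tmax, AUC, MRT; F from comparison with 1.0 mg/kg i.v. dosing.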

half-life [1]: 1.51 h
pIC50 [3]: 6.72
intrinsic clearance [9]: 38.5 mL/min/g
intrinsic clearance [10]: 23.5 mL/min/g
half-life at 0.1 µM [11]: 1.49 h
Tmax [12]: 0.25 h
SMILES: CCN(CC)CCCn1c2c(c3ccccc3c1=O)C(=O)C(=O)c1cc(C)oc1-2
pIC50 [2]: 6.48
Activity [4]: 9.09%
Activity [5]: 2.39%
Activity [6]: 22.49%
Activity [7]: 4.19%
Activity [8]: Non-Toxic
